According to article PMC5594746 (Journal of biomolecular screening, 2016):

Tests used:
[1] = system: NDI associated V2R mutants; settings: cited from earlier work
[2] = system: V2R + DOX; assay: V2R + Dox cAMP counterscreen; type: cell-based; settings: Tet minus promoter inactive, no receptor protein made
Method in brief: (§1)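 Cryopreserved cells carrying tet-regulated hV2R L83Q were thawed and plated at 2,000/well in growth medium. Compound was pin-added (0.4% DMSO), then incubated 17 h at 37 °C, 5% CO2. Cells were stimulated with 5 μM vasopressin (final) in serum-free medium containing 2.5 mM IBMX for 2 h. After 10 min at room temperature, cAMP-Glo was added (19 min), then Kinase-Glo (10 min). Luminescence, inversely proportional to cAMP, was read.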

[3] = biological target: V2R; settings: regardless of species tested; cited from earlier work
[4] = biological target: mutant hV2R [L83Q] (Homo sapiens, UniProt P30518, L83Q); assay: V2R pharmacoperone cAMP luminescence; type: cell-based; settings: for activity as powder (active = EC50 ≤ 5 μM): de novo powder samples, titration assay, tested for the first time as powders
Method in brief: as §1

| SMILES | activity as powder (active = EC50 ≤ 5 μM) [4] | also measured |
| --- | --- | --- |
| CCOc1ccc2c(c1)C1(CCC(OCCN3CCOCC3)CC1)C(=O)N2S(=O)(=O)c1ccc(C(=O)NC(C)(C)C)cc1OC (stereo not shown) [SR121463] | – | number of NDI associated V2R mutants on which active [1]: at least 8; response of + Dox cells [2]: non-responsive; Ki [3]: low nanomolar |
| CCN(CC)S(=O)(=O)c1ccc(C(=O)Nc2nc3ccc(Cl)cc3s2)cc1 [SR-01000392254] | lack of activity | – |
| COc1ccc2nc(NC(=O)c3ccc(S(=O)(=O)N4CCCCC4)cc3)sc2c1 [SR-01000393329] | lack of activity | – |
| Cc1ccc2nc(NC(=O)c3cc(I)ccc3Cl)sc2c1 [SR-01000405773] | lack of activity | – |
| O=C(Nc1nc2ccc(F)cc2s1)c1ccc(S(=O)(=O)N2CCCCC2)cc1 [SR-01000442043] | lack of activity | – |
| COc1ccc(-c2csc(NC(=O)c3ccc(S(=O)(=O)N4CC(C)CC(C)C4)cc3)n2)cc1C (stereo not shown) [SR-01000443595] | – | EC50 ([4]; de-novo powder sample, CRC format): 70 nM |
| Cc1ccc2nc(NC(=O)c3cccc(Cl)c3)sc2c1 [SR-01000461570] | lack of activity | – |
| CN[C@@H]1C[C@H]2O[C@@](C)([C@@H]1OC)n1c3ccccc3c3c4c(c5c6ccccc6n2c5c31)C(=O)NC4 [staurosporine, reference compound] | – | % activation, primary screen ([4]; singlicate, nominal 5.22 μM, normalized to SR121463 high control): ≤ −50% |
